From PubChem
CXCR6 inh – CXCR6 receptor inhibitors, primary screen, cell-based, beta-arrestin, luminescence, CHO-K1 PathHunter, 1536-well | inhibition, % at 20 µM | C-X-C chemokine receptor type 6 (Homo sapiens), O00574 | 0.36% of 360,000 active; in the data active means inhibition above about 34%, passing the limit was not always enough;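 further: antagonist mode with CXCL16 agonist at 10 nM final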
APJ ag – agonists of human apelin receptor APJ, primary screen, CHO-K1 cells, PathHunter beta-arrestin, luminescence; AID 2520, 2010; 0.11% of 330,000 active; P35414; activation, % at 20 µM; 0% DMSO wells, 100% apelin;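 active means activation more than six SD over the plate average, tested at 20 µM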
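assay system = CHO-K1 APJ beta-arrestin complementation cell line | input = cell density 1000 per well | dosing = compound 20 µM once, DMSO 1% | timing = compound 90 min 25 °C, reagent 1 h | measured by = luminescence from split beta-galactosidase complementation, Galacton Star/Emerald II substrate | read-out basis = APJ agonist activity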
APJ antag – antagonists of human apelin receptor APJ, primary screen, CHO-K1 cells, beta-arrestin complementation, luminescence. AID 2521, 2010. inhibition, % at 20 µM. P35414. 0.32% of 330,000 active;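 active means inhibition above about 40% at 20 µM, limit read from the data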;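 further: cells challenged with 10 nM apelin-13 agonist together with compound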
CCR6 antag – CCR6 receptor antagonists, primary screen, cell-based, CHO-K1, luminescence, beta-arrestin, uHTS. inhibition, % at 20 µM. C-C chemokine receptor type 6 (Homo sapiens), P51684. AID 493098, 2011. 0.49% of 340,000 active. CHO-K1 CCR6 PathHunter beta-arrestin, CCL20-stimulated;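 active means compounds whose inhibition of the agonist-driven luminescence signal at 20 µM reaches about 50%, limit read from the data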;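 further: cells stimulated with CCL20 at 14 nM final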
EBI2 block – EBI2 receptor antagonists, beta-arrestin recruitment, primary screen, cell-based, luminescence, 7a,25-OHC stimulation, uHTS. 0.81% of 360,000 active. AID 651636, 2012. inhibition, % at 5 µM. 7a,25-OHC stimulated. G-protein coupled receptor 183 (Homo sapiens), P32249; in the data active means inhibition above about 38%;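 further: enzyme fragment complementation signal reports receptor beta-arrestin coupling in cells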
HTR2A ag – mouse Htr2a agonists via beta-arrestin recruitment, primary screen, cell-based, luminescence; activation, % at 7.6 µM; CHO-K1 mHTR2A beta-arrestin complementation; percent of 30 µM serotonin response; 0.66% of 360,000 active; 5-hydroxytryptamine receptor 2A (Mus musculus), P35363;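 active means activation above a run cutoff, the mean activation of all tested compounds plus 3 SD, cut at about 14% in these data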
Target sequence (P35363 whole entry, looked up): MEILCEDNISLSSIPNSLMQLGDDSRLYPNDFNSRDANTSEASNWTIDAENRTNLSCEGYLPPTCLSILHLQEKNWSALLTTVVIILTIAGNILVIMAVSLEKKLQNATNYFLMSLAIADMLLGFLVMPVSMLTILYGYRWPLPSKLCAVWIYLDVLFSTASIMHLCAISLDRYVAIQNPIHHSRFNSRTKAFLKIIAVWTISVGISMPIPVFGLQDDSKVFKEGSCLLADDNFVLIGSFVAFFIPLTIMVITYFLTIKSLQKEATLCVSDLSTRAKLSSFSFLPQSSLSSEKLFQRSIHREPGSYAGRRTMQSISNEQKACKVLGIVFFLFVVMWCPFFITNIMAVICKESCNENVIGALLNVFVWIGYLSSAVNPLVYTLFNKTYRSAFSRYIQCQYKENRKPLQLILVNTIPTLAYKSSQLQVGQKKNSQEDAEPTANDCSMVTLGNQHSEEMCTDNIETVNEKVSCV
EBI2 antag conf – EBI2 antagonist hit retest, beta-arrestin, confirmation, cell-based, single concentration, luminescence, 7a,25-OHC stimulation; shares compounds with EBI2 block; 29% of 2,400 active; inhibition, % at 5 µM; AID 651997, 2013; 7a,25-OHC antagonism;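 active means inhibition of at least 50%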
EBI2 ag – EBI2 agonist activity of antagonist hits, confirmation, counter-screen for EBI2 antagonist project, cell-based, single concentration, agonist mode, luminescence; shares compounds with EBI2 block; EBI2-expressing cells, 60 min; 0% vehicle, 100% 7α,25-dihydroxycholesterol control; activation, % at 5 µM; 2,400 tested, under 10 active; AID 652000, 2013;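 active means activation of at least 50%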
bGal counter – E. coli beta-galactosidase enzyme inhibition, confirmation, counter-screen for EBI2 antagonist project, biochemical, luminescence, single concentration; shares compounds with EBI2 block; purified beta-galactosidase, luminescent Galacton Star, 15 min; inhibition, % at 5 µM; 1% of 2,400 active; AID 652176, 2013;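 active means replicate-average signal at least 3 plate SD below neutral wells, shown as high inhibition, flagging enzyme-inhibiting false positives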;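 further: higher means stronger loss of beta-gal luminescence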
Numbers stand for hits; 0 = inactive; - = no result given. Most compounds without a hit are left out; they make up all but 2.1% or so of the library.

SMILES	CXCR6 inh	APJ ag	APJ antag	CCR6 antag	EBI2 block	HTR2A ag	EBI2 antag conf	EBI2 ag	bGal counter
CCOCc1cc(C)[nH]c(=O)c1C#N	0	0	0	0	0	0	-	-	-
O=C(Nc1ccc2c(c1)OCCO2)C(CCc1ccccc1)N1CCN(C/C=C/c2ccccc2)CC1 (centres undefined)	0	-	-	-	43.7	0	0	0	0
COC(=O)/C=C/c1ccc(-n2ccnc2)cc1	0	0	0	0	0	0	-	-	-
Cc1ccc(S(=O)(=O)N2CCOCC2)cc1NC(=O)c1ccc(F)cc1F	0	0	0	0	0	0	-	-	-
CCc1nnc(NC(=O)Nc2ccc(Cl)cc2)s1	0	0	0	0	0	0	-	-	-
CC(=O)c1ccc(N2CCN(C(=O)c3ccc4[nH]c(C)c(C)c4c3)CC2)cc1	0	0	0	0	0	0	-	-	-
COc1ccc(C2=NOC(Cn3nc(C(=O)NCc4ccc(C)cc4)cc3-c3ccccc3)C2)cc1 (centres undefined)	0	0	0	0	44	0	0	0	0
COc1ccc(N2CCN(C(=O)c3ccc4[nH]c(C)c(C)c4c3)CC2)cc1	0	0	0	0	85	0	73	0	0
COc1cc(NC(=O)c2cc([N+](=O)[O-])ccc2N2CCOCC2)ccc1NC(=O)c1ccco1	0	0	0	0	55	0	0	0	0
O=C(c1cc2ccccc2o1)N1CCN(c2cccc(Cl)c2)CC1	0	0	0	0	54	0	58	0	0
CC(C)CCNc1nnnc2c1sc1nc(N3CCOCC3)c3c(c12)CC(C)(C)SC3	0	0	0	0	51.9	0	0	0	0
CCOC(=O)c1cccc(NC(=O)CNC(=O)C2CCCCC2)c1	0	0	0	0	0	0	-	-	-
Nc1c(C(=O)Nc2ccccc2)sc2nc3c(c(-c4ccco4)c12)CCC3	0	0	0	0	0	0	-	-	-
Cc1ccc(N(C(=O)c2snc(C(N)=O)c2N)C(CC(C)C)C(=O)NC2CCCC2)cc1 (centres undefined)	0	0	0	0	0	0	-	-	-
COc1ccc(C(=O)NNC(=O)CSc2nnc(-c3ccc(O)cc3)n2C)cc1	0	0	0	0	69	0	0	0	0
COC(=O)c1cccc(NC(=O)c2ccc3c(c2)C(=O)N(CC2CCCO2)C3=O)c1 (centres undefined)	0	0	0	0	44	0	0	0	0
Cc1cc(Cl)ccc1OCC(=O)N1CCN(c2ncccn2)CC1	0	0	0	0	55.8	0	0	0	0
COc1ccccc1NC(=S)NCc1ccc2c(c1)cc(C)n2C	0	0	0	0	0	0	-	-	-
CC(=O)N1N=C(c2ccccc2)CC1c1cn(Cc2ccccc2)c2ccccc12 (centres undefined)	0	0	0	0	49	0	0	0	0
COc1ccc([C@H]2CC(=O)C=C(c3cccc4c3sc3ccccc34)C2)cc1OC	0	0	0	0	59.2	0	0	0	0
